STAT3 act-1 – activators of IL-6 induced STAT3 signaling; hit rate 0.91% among 190,000; AID 871; activation (% of control), % at 5.6 µM; U3A cells, IL-6 STAT3-luciferase reporter, luminescence; 100% = signal with IL-6 EC80 alone;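 active means activation above the screen-wide mean of compound activation plus 3 SD, cut at about 130% in these data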;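 further: 0% = background luminescence of wells with medium and substrate only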
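Detection: reporter luminescence signal / Assay system: STAT1-lacking human U3A cells, STAT3 luciferase reporter / Incubation: compound pre-incubation 1 h before IL-6, then 6 h stimulation at 37 °C / Control set: IL-6-only high control / Read-out: % activation relative to IL-6 control / Probe or stimulus: Interleukin-6, 33 ng/mL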
STAT1 inh – reduces IFN-gamma driven STAT1 reporter signal; NIH 3T3 STAT1-luciferase reporter, luminescence; hit rate 0.35% among 200,000; AID 920; inhibition, % at 5.5 µM;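 active means inhibition above a set limit, the mean inhibition across all tested compounds plus 3 SD, cut at about 34% in these data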;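 further: 0% = IFN-gamma with DMSO and 100% = IFN-gamma with 300 µM nifuroxazide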
STAT1 act-1 – STAT1 signaling activation; NIH 3T3 STAT1-luciferase reporter, IFN-gamma, luminescence; 100% = IFN-gamma alone, no compound; activation (% of control), % at 5.5 µM; hit rate 2.6% among 200,000; AID 932;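 active means activation above the screen-wide mean activation plus 3 SD, cut at about 130% in these data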;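 further: raw ratio to IFN-gamma control signal so 100% means no change and 0% no light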
STAT3 blocker – STAT3 signaling inhibition. U3A cells, IL-6 STAT3-luciferase reporter, luminescence; host cell line lacks STAT1. inhibition, % at 5.5 µM. hit rate 0.89% among 190,000. AID 862;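 active means inhibition above the mean inhibition across all screened compounds plus 3 SD, cut at about 44% in these data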;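 further: 0% = DMSO only wells and 100% = 100 µM nifuroxazide control wells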
STAT3 act-2 – confirmation of STAT3 signaling activators | shares compounds with STAT3 act-1 | U3A STAT3-luciferase reporter, IL-6 potentiation, luminescence; U3A cells lack STAT1; 100 means same as IL-6 alone | potentiation (% of control), % at 5.7 µM | hit rate 64% among 1,200;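 active means percent activation of the STAT3 luciferase reporter above a set limit taken from the earlier primary screen, cut at about 130% in these data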;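 further: 0% = background signal of medium plus substrate and 100% = median of IL-6 with DMSO wells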
NFkB act STAT3ct – activates NF-kappaB, counter-screen to STAT3 activators. shares compounds with STAT3 act-1. activation (% of control), % at 5.7 µM. hit rate 11% among 1,200. human cells, NF-kappaB reporter activation. AID 1309; in the data active means activation above about 120%;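 further: reporter induced by TNF-alpha stimulation; 100% = median of stimulated DMSO wells and 0% = no signal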
STAT1 act-2 – STAT1 activation in STAT3 activator counter-screen; shares compounds with STAT3 act-1; NIH 3T3 STAT1-luciferase reporter, IFN-gamma, luminescence; activation (% of control), % at 5.7 µM; hit rate 13% among 1,200; AID 1318;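 active means activation above the solvent-only control well mean plus 3 SD, set per screening run, cut at about 120% in these data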;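 further: 100% = IFN-gamma with DMSO median signal so 100% means no change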
Numbers without * were called inactive; x = no result shown. In the library only some 4.3% were active in any assay of this set; here they are far more common.

SMILES | STAT3 act-1 | STAT1 inh | STAT1 act-1 | STAT3 blocker | STAT3 act-2 | NFkB act STAT3ct | STAT1 act-2
COc1c(F)c(F)c(C(=O)O)c(Nc2ccc(C)cc2C)c1F | 92 | 2 | 100 | 14 | x | x | x
Cn1c(/N=C/c2cccs2)nc2ccccc21 | 147* | 1 | 99 | -55 | 122 | 98 | 94
Cc1ccccc1OCC(=O)Nc1cccc2nsnc12 | 150* | 8 | 86 | -57 | 129 | 110 | 107
O=C(N/N=C/c1cccnc1)c1ccc2c(c1)OCCO2 | 99 | -8 | 107 | -1 | x | x | x
O=C(NCC1CCCO1)c1ccc(COc2ccc(F)cc2)o1 (stereo unspecified) | 138* | -21 | 119 | -44 | 99 | 103 | 98
O=C(O)c1ccc(Nc2nc(-c3cc4ccccc4oc3=O)cs2)cc1O | 104 | -11 | 110 | -5 | x | x | x
Cc1ccc(C(=O)c2cc([N+](=O)[O-])ccc2N2CCOCC2)cc1 | 95 | 3 | 97 | 5 | x | x | x
CS(=O)c1ccccc1-c1nc(-c2cccc(Cl)c2)no1 (stereo unspecified) | 85 | -20 | 118 | 20 | x | x | x
COc1ccc(CCn2c(C)cc(C(=O)CSc3nc(N)cc(=O)[nH]3)c2C)cc1 | 69 | 14 | 88 | 41 | x | x | x
COC(OC)c1ccnc(-c2ccc(OC(=O)c3ccccc3)cc2)n1 | 93 | -18 | 115 | 15 | x | x | x
Cc1nc(-c2ccccc2)sc1C(=O)O | 101 | -22 | 120 | 3 | x | x | x
Nc1c(Br)cc2oc(-c3ccccc3)nc2c1Br | 146* | -13 | 112 | -62 | 181* | 123* | 152*
NC(=O)c1ccccc1NC(=O)/C=C/C(=O)O | 97 | 4 | 97 | 10 | x | x | x
CCC(=O)N1CCN(c2ccccc2NC(=O)COc2ccccc2Cl)CC1 | 156* | 6 | 95 | -61 | 143* | 106 | 100
N#C/C(=C(/O)CSc1ncn[nH]1)c1nc2ccccc2[nH]1 | 143* | 8 | 93 | -47 | 152* | 107 | 100
CSc1nc2ccc(NC(=O)C3=NN(c4ccccc4)C(=O)CC3)cc2s1 | 138* | 6 | 94 | -38 | 161* | 106 | 102
COc1ccc(/C=c2\sc3nc(-c4ccccc4OC)nn3c2=O)c(OC)c1 | 156* | 0 | 100 | -63 | 129 | 98 | 96
Cc1nn2c(-c3ccccc3)nnc2c2ccccc12 | 170* | -8 | 108 | -79 | 143* | 117 | 115
Cc1ccc(S(=O)(=O)N2CCC(=O)N(CCO)CC2)cc1 | 89 | 2 | 98 | 11 | x | x | x
O=C(Cc1cccs1)Nc1nc2ccccc2s1 | 96 | -29 | 126 | 9 | x | x | x
N#Cc1cn(CC(=O)O)c2ccccc12 | 140* | 12 | 89 | -41 | 140* | 102 | 92
O=c1oc2ccccc2c(O)c1/C=C1\C=Nc2ccccc21 | 161* | 6 | 95 | -76 | 152* | 104 | 90
Brc1ccc(-c2cn3c(n2)CCc2ccc4cccnc4c2-3)cc1 | 157* | 5 | 96 | -67 | 149* | 101 | 89
S=C(N/N=C1\CCc2ccccc21)NC1CCCCC1 | 137* | -20 | 118 | -42 | 164* | 135* | 122*
COC(=O)C1=C(C)NC(=S)N(C(C)=O)C1c1ccc(OC)c(OC)c1 (stereo unspecified) | 103 | 11 | 90 | -1 | x | x | x
SMILES | STAT3 act-1 | STAT1 inh | STAT1 act-1 | STAT3 blocker | STAT3 act-2 | NFkB act STAT3ct | STAT1 act-2
C/C(=N\Nc1nc2ccccc2[nH]1)c1cc2ccccc2o1 | 143* | -8 | 107 | -49 | 176* | 122* | 134*
Fc1cccc2sc(Nc3nc4ccccc4s3)nc12 | 177* | -24 | 121 | -92 | 210* | 129* | 156*
Cc1cc(CN(C)Cc2c(C(=O)N3CCCCCCC3)nc3ccc(Cl)cn23)n[nH]1 | 104 | -3 | 101 | 1 | x | x | x
Cc1c(NC(=O)CSc2ccccc2Cl)c(=O)n(-c2ccccc2)n1C | 97 | 0 | 100 | 9 | x | x | x
Cn1c(=O)c2c(nc(N3CCCC3)n2CC(O)CO)n(C)c1=O (stereo unspecified) | 141* | -6 | 105 | -42 | 104 | 111 | 105
Fc1ccc(NC(=S)NCCN2CCOCC2)c(F)c1F | 96 | -5 | 105 | 13 | x | x | x
COc1ccc(C(=O)Nc2ccccc2C(=O)NC(Cc2c[nH]c3ccccc23)C(=O)O)cc1 (stereo unspecified) | 138* | 8 | 92 | -44 | 123 | 100 | 94
COc1ccc(OC)c(NC(=O)c2[nH]c(C)c(C(C)=O)c2C)c1 | 151* | -2 | 101 | -55 | 152* | 106 | 104
COc1nc2c(C)cccc2cc1-c1noc(-c2ccco2)n1 | 163* | 9 | 91 | -70 | 144* | 109 | 99
Cn1c(=O)c2c(c3ccccc31)OC(=O)CC2c1cccnc1 (stereo unspecified) | 137* | 1 | 97 | -34 | 98 | 102 | 100
OCCC1CN(Cc2nc3ccccc3[nH]2)CCN1C1CCCC1 (stereo unspecified) | 93 | -4 | 102 | 12 | x | x | x
Brc1cc(Br)c2nc(-c3cccs3)ccc2c1 | 145* | -7 | 107 | -48 | 133 | 115 | 125*
COc1ccc(CN2C(=O)c3ccccc3C2C(=O)NC2CCCCCC2)c(OC)c1 (stereo unspecified) | 97 | 15 | 85 | 5 | x | x | x
CC(C)c1csc(CN2CCC(N3CCC(C(=O)N4CCOCC4)CC3)CC2)n1 | 108 | -1 | 99 | -4 | x | x | x
N/C(=N\OC(=O)C(c1ccccc1)c1ccccc1)c1ccccn1 | 105 | -2 | 105 | -4 | x | x | x
CCOC(=O)N/N=C(/C)c1cccc(-n2cnnn2)c1 | 96 | 4 | 95 | 16 | x | x | x
S=c1[nH]nc(CSc2nc3ccccc3s2)o1 | 142* | 10 | 91 | -43 | 142* | 100 | 97
COc1cccc(/C=N/Nc2ncnc(Cl)c2N)c1O | 87 | 0 | 100 | 17 | x | x | x
COc1c(Cl)cc(-c2noc(C)c2C(=O)NCCc2ccc(C)cc2)cc1Cl | 101 | 8 | 93 | 4 | x | x | x
COc1ccc(OC)c(-c2nc3cc4ccccc4cc3nc2-c2ccccc2)c1 | 101 | 6 | 97 | -4 | x | x | x
CCOc1ccc(N=c2scc(-c3ccccc3)n2CCO)cc1 | 90 | -13 | 112 | 17 | x | x | x

Source: PubChem BioAssay (The Scripps Research Institute Molecular Screening Center)
